Measurements published in article PMC4629109 (Acta Pharmaceutica Sinica. B, 2014).
Converted amounts (≈) assume the structure as drawn.

Experiments:
ARPE-19 = assay: Cellular internalization by confocal scanning microscopy; type: cell-based; conditions: ARPE-19, 100 μmol/L, 37 °C
How it was run: (§1)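 Cells were seeded on confocal dishes at 5×10³ cells/well and grown 24 h at 37 °C. They were then exposed to 100 μmol/L test compound or fluorescein for 2 h or 6 h, and washed three times with HBSS. Intracellular fluorescence was imaged by laser scanning confocal microscopy, with excitation at 488 nm for fluorescein and 405 nm for the conjugate.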

Solubility study = type: physicochemical; conditions: doubly distilled water, 25 °C, thermodynamic from solid
How it was run: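 Excess solid was placed in doubly distilled water and shaken at 100 times/min at 25 °C for 24 h. It then stood a further 24 h at 25 °C and was centrifuged. The supernatant was assayed by HPLC on a Polar-RP column at 35 °C, with UV at 230 nm and pH 2.5 phosphate buffer/acetonitrile.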

hRMECs = assay: Cellular internalization by confocal scanning microscopy; type: cell-based, human; conditions: 100 μmol/L, 37 °C
How it was run: as §1

[1] = n-octanol/water partition coefficient, shake flask method; type: physicochemical
How it was run: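 Shake-flask method: n-octanol and water were mutually presaturated (24 h shaking, 4000 rpm 10 min). The compound was dissolved in water-saturated octanol and mixed with an equal volume of octanol-saturated water. The mixture was shaken at 100 times/min at 25 °C for 24 h and centrifuged at 4000 rpm for 10 min. Both phases were diluted and quantified by HPLC (UV 230 nm), and P was calculated as C(oil)/C(water).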

[2] = Transport across ARPE-19 monolayer cells; type: in vitro ADME; conditions: human
How it was run: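 ARPE-19 cells were seeded at 2.5×10⁵ cells/insert on 12-well 0.4 μm polycarbonate Transwells and used once TEER reached 150 Ω. After two HBSS rinses, 100 μmol/L compound in 37 °C HBSS was added apically. Basolateral samples were taken at 30, 60, 120, 240 and 360 min with replacement and analysed by HPLC. Papp=(ΔQ/Δt)/(A×C0), with A 1.12 cm², n=3. The ratio is Papp test/Papp fluorescein; a competition set used 24 h pre-incubation with 10 mmol/L taurine.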

[3] = Transport across hRMECs monolayer cells; type: in vitro ADME; conditions: human
How it was run: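 hRMEC monolayers were grown on 24-well 0.4 μm polycarbonate Transwells and used at TEER 200 Ω. After rinsing, 100 μmol/L compound in 37 °C HBSS was added apically. Basolateral samples were taken at 30, 60, 120, 240 and 360 min with replacement and analysed by HPLC (UV 230 nm). Papp=(ΔQ/Δt)/(A×C0), with A 0.33 cm², n=3. The ratio is Papp test/Papp fluorescein; a competition set used 24 h pre-incubation with 10 mmol/L taurine in both chambers.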

intracellular fluorescence (cellular uptake) (ARPE-19; 2 h): strong fluorescence
intracellular fluorescence (cellular retention) (ARPE-19; 6 h): almost no fluorescein was observed
solubility at 24 h (Solubility study): 6.75 µg/mL (≈ 20.3 µM)
intracellular fluorescence (cellular uptake) (hRMECs; 2 h): strong fluorescence
intracellular fluorescence (cellular retention) (hRMECs; 6 h): almost no fluorescein was observed
logP at 24 h [1]: 1.55
Papp at 360 min, 100 μmol/L [2]: 5.56 ± 0.8 ×10⁻⁶ cm/s
Papp at 360 min, 100 μmol/L [3]: 7.23 ± 0.92 ×10⁻⁶ cm/s
SMILES: O=C1OC2(c3ccc(O)cc3Oc3cc(O)ccc32)c2ccccc21 [Fluorescein]
